Data set [1] in a line: Prodrug conversion in commercial liver S9 fractions assessed as paranitrophenol generation rate assessed per mg of protein per min. The class given is ADME, subcellular, Liver S9 fraction.
A short description of data set [2]: Prodrug conversion in 7 days old female rat liver S9 fractions assessed as conversion of oseltamivir to oseltamivir carboxylate. The class given is ADME, subcellular, S9 fraction. Put shortly:
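S9 from brain or liver (rat S9 made by homogenizing tissue in ~4 ml Tris-sucrose buffer per g, supernatant after 9,000 × g at 10°C; pooled human brain and liver S9 also used), protein by bicinchoninic acid assay. Oseltamivir: triplicate, 10 μM 14C-oseltamivir final, 1.0 mg S9 protein, 100 mM Tris-HCl pH 7.4, 30 min at 37°C, quenched with TCA-acetonitrile.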

Data set [3] can be described thus: Prodrug conversion in 7 days old male rat liver S9 fractions assessed as paranitrophenol generation rate assessed per mg of protein per min. The class given is ADME, subcellular, S9 fraction.
The nature of data set [4]: Prodrug conversion in 7 days old female rat brain S9 fractions assessed as paranitrophenol generation rate assessed per mg of protein per min. The class given is ADME, tissue-based.
Data set [5] can be described thus: Prodrug conversion in 42 days old male rat brain S9 fractions assessed as paranitrophenol generation rate assessed per mg of protein per min. The class given is ADME, tissue-based. Put shortly:
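Control esterase activity was measured by incubating 100 µM p-nitrophenyl acetate (final) with 0.05 mg rat brain or liver S9 protein in 1.5 ml Tris-HCl pH 7.4 for 1 min at 37°C. Reactions were quenched with acetonitrile, and product was quantified by HPLC-UV against external standards. The no-protein blank rate was subtracted, and rate was expressed per mg protein per min.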

A short description of data set [6]: Volume of distribution at steady state in Sprague-Dawley rat at 30 mg/kg, iv. The class given is ADME, organism-based. The arrangement: dose 30 mg/kg, route intravenous. To be noted: in vivo, read-out: Vdss. In short, it runs like this: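 Nonfasted adult Sprague-Dawley rats received a single 30 mg/kg i.v. bolus in 0.9% NaCl (pH 4.0), injected slowly into the tail vein over 20–30 s. Plasma was sampled by cardiac puncture under isoflurane at 5 min and 0.25, 0.5, 1, 2, 4 and 8 h, with 4–5 rats per time point. Samples were assayed by LC-MS/MS. Vss was estimated by noncompartmental analysis of pooled composite data.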

Data set [7] in a line: AUC (0 to infinity) ratio in brain to plasma in perfused Sprague-Dawley rat at 30 mg/kg, iv. The class given is ADME, organism-based. The arrangement: dose 30 mg/kg, route intravenous. To be noted: brain and plasma, read-out: Ratio AUC. Put shortly:
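Nonfasted adult rats received 30 mg/kg in aqueous 0.9% NaCl (pH 4.0) by slow tail-vein injection over 20–30 s. Groups were sampled at 5 min and 0.25, 0.5, 1, 2, 4 and 8 h, with 4–5 rats per time point, under terminal isoflurane. Blood was taken by heart puncture and CSF from the cisterna magna. Brains were homogenized either unperfused or after transcardial saline perfusion. Samples were assayed by LC-MS/MS, and pooled composite data were analyzed noncompartmentally.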

`CCOC(=O)C1=C[C@@H](OC(CC)CC)[C@H](NC(C)=O)[C@@H](N)C1` [OSELTAMIVIR]: the Activity worked out at 482 nmol in data set [1]; 0.1% in data set [2]; 467 nmol in data set [3]; 92 nmol in data set [4]; 112 nmol in data set [5]. Besides, in data set [6], the Vd came to 3 L/kg. Moreover, the Kp in data set [7] turned out to be 0.21.

Source of the values: ChEMBL document CHEMBL1687750, “Nonclinical pharmacokinetics of oseltamivir and oseltamivir carboxylate in the central nervous system” (Antimicrob Agents Chemother, 2009).
